Data set [1] relates to Pneumocystis carinii. In words: In vivo activity against pneumocystis carinii was determined as toxicity which indicates the death of animals at a dose of 4.8 uM/Kg/day. It counts as organism-based. The gist of the method:
(§1)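 Dosing intravenous unless otherwise noted; daily dose in μM/kg/day. Toxicity graded on a numerical severity scale where higher scores mean more severe toxicity and scores above 2 mean some animals died.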

In data set [2] the test system is Pneumocystis carinii. The experiment in a line: In vivo activity against pneumocystis carinii was determined as toxicity which indicates the death of animals and counted cysts in a blinding protocol in lung tissue reported as % of saline treated control at a dose of 4.8 uM/Kg/day. The data set is classed as organism-based. The gist of the method: (§2)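 Dosed intravenously unless otherwise marked (some oral). Toxicity graded on a severity scale where larger values are more severe and values above 2 mean some animals died. Cysts in lung tissue counted under a blinded protocol and expressed as percent of saline-treated controls.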

Data set [3] has as its system Giardia intestinalis. In words: Inhibitory activity for 50% on growth of Giardia lamblia in cell culture. It counts as functional, organism-based. Particulars: Giardia duodenalis.
In data set [4] the target is DNA topoisomerase II (Giardia lamblia). The experiment in a line: Inhibitory activity for 50% on topoisomerase II isolated from Giardia lamblia.
For data set [5], the system named is Pneumocystis carinii. In words: In vivo activity against pneumocystis carinii was determined as toxicity which indicates the death of animals and counted cysts in a blinding protocol in lung tissue reported as % of saline treated control at a dose of 2.3 uM/Kg/day. It counts as organism-based. The gist of the method:
as §2

The test system of data set [6] is Pneumocystis carinii. In words: In vivo activity against pneumocystis carinii was determined as toxicity which indicates the death of animals at a dose of 0.18 uM/Kg/day. It counts as organism-based. The gist of the method:
as §1

Data set [7] relates to Pneumocystis carinii. In words: In vivo activity against pneumocystis carinii was determined as toxicity which indicates the death of animals at a dose of 2.3 uM/Kg/day. It counts as organism-based. The gist of the method:
as §1

In data set [8] the test system is Pneumocystis carinii. In words: In vivo activity against pneumocystis carinii was determined as toxicity which indicates the death of animals and counted uM/Kg/day. It counts as organism-based. The gist of the method:
as §2

Data set [9] has as its system Pneumocystis carinii. The experiment in a line: In vivo activity against pneumocystis carinii was determined as toxicity which indicates the death of animals and counted cysts in a blinding protocol in lung tissue reported as % of saline treated control at a dose of 9.2 uM/Kg/day. It counts as organism-based. The gist of the method:
as §2

For data set [10], the system named is Pneumocystis carinii. The experiment in a line: In vivo activity against pneumocystis carinii was determined as toxicity which indicates the death of animals at a dose of 9.2 uM/Kg/day. It counts as organism-based. The gist of the method: as §1
Data set [11] concerns Pneumocystis carinii. In words: In vivo activity against pneumocystis carinii was determined as toxicity which indicates the death of animals and counted cysts in a blinding protocol in lung tissue reported as % of saline treated control at a dose of 10.9 uM/Kg/day). It counts as organism-based. The gist of the method:
as §2

Data set [12] concerns Pneumocystis carinii. The experiment in a line: In vivo activity against pneumocystis carinii was determined as toxicity which indicates the death of animals at a dose of 10.9 uM/Kg/day. The data set is classed as organism-based. The gist of the method: as §1
For data set [13], the system named is Pneumocystis carinii. The experiment in a line: In vivo activity against pneumocystis carinii was determined as toxicity which indicates the death of animals and counted cysts in a blinding protocol in lung tissue reported as % of saline treated control at a dose of 2.7 (uM/kg/day). The data set is classed as organism-based. The gist of the method:
as §2

Data set [14] relates to Pneumocystis carinii. In words: In vivo activity against pneumocystis carinii was determined as toxicity which indicates the death of animals at a dose of 2.7 (uM/kg/day). The data set is classed as organism-based. The gist of the method:
as §1

Data set [15] deals with Pneumocystis carinii. The experiment in a line: In vivo activity against pneumocystis carinii was determined as toxicity which indicates the death of animals at a dose of 0.027 (uM/kg/day). The data set is classed as organism-based. The gist of the method:
as §1

Data set [16] concerns Pneumocystis carinii. In words: In vivo activity against pneumocystis carinii was determined as toxicity which indicates the death of animals and counted cysts in a blinding protocol in lung tissue reported as % of saline treated control at a dose of 66.3 (uM/kg/day). It counts as organism-based. The gist of the method: as §2
Data set [17] deals with Pneumocystis carinii. The experiment in a line: In vivo activity against pneumocystis carinii was determined as toxicity which indicates the death of animals and counted cysts in a blinding protocol in lung tissue reported as % of saline treated control at a dose of 0.027 (uM/kg/day). It counts as organism-based. The gist of the method: as §2
Data set [18] relates to Pneumocystis carinii. In words: In vivo activity against pneumocystis carinii was determined as toxicity which indicates the death of animals and counted cysts in a blinding protocol in lung tissue reported as % of saline treated control at a dose of 0.27 (uM/kg/day). The data set is classed as organism-based. The gist of the method: as §2
For data set [19], the system named is Pneumocystis carinii. The experiment in a line: In vivo activity against pneumocystis carinii was determined as toxicity which indicates the death of animals and counted cysts in a blinding protocol in lung tissue reported as % of saline treated control at a dose of 13.3 (uM/kg/day). The data set is classed as organism-based. The gist of the method:
as §2

In data set [20] the test system is Pneumocystis carinii. The experiment in a line: In vivo activity against pneumocystis carinii was determined as toxicity which indicates the death of animals at a dose of 0.27 (uM/kg/day). It counts as organism-based. The gist of the method: as §1
The subject of data set [21] is Pneumocystis carinii. The experiment in a line: In vivo activity against pneumocystis carinii was determined as toxicity which indicates the death of animals at a dose of 66.3 (uM/kg/day). The data set is classed as organism-based. The gist of the method:
as §1

In data set [22] the test system is Pneumocystis carinii. In words: In vivo activity against pneumocystis carinii was determined as toxicity which indicates the death of animals at a dose of 13.3 (uM/kg/day). It counts as organism-based. The gist of the method: as §1
Data set [23] concerns Pneumocystis carinii. In words: In vivo activity against pneumocystis carinii was determined as toxicity which indicates the death of animals and counted cysts in a blinding protocol in lung tissue reported as % of saline treated control at a dose of 23.3 uM/Kg/day. The data set is classed as organism-based. The gist of the method:
as §2

In data set [24] the test system is Pneumocystis carinii. The experiment in a line: In vivo activity against pneumocystis carinii was determined as toxicity which indicates the death of animals at a dose of 23.3 uM/Kg/day. The data set is classed as organism-based. The gist of the method:
as §2

Data set [25] relates to Pneumocystis carinii. The experiment in a line: In vivo activity against pneumocystis carinii was determined as toxicity which indicates the death of animals and counted cysts in a blinding protocol in lung tissue reported as % of saline treated control at a dose of 22.1 (uM/kg/day). It counts as organism-based. The gist of the method:
as §2

Data set [26] concerns Pneumocystis carinii. The experiment in a line: In vivo activity against pneumocystis carinii was determined as toxicity which indicates the death of animals at a dose of 22.1 (uM/kg/day). The data set is classed as organism-based. The gist of the method:
as §1

By IC50 is commonly meant the concentration that gives 50% inhibition.

As for `Cl.Cl.OCCN1CCN=C1c1ccc(-c2ccc(-c3ccc(C4=NCCN4CCO)cc3)o2)cc1`, in data set [1], the “No. of dead animals” value was 3. This compound also showed a Control in [2] of 107.3%. Further, the figures for the IC50 in data set [3] and in data set [4] were 4.6 µM and 20 µM, respectively.
Regarding `Cl.Cl.c1cc(-c2ccc(-c3ccc(C4=NCCCCN4)cc3)o2)ccc1C1=NCCCCN1`, the Control came out at 2.9% in data set [5] and 115.4% in data set [8]. Also, the “No. of dead animals” value is 0 in data set [6] and 3 in [7]. In addition, the 50% inhibitory concentration (IC50) in [3] was 0.93 µM; in [4] it was 1.5 µM.
In data set [9], `Cl.Cl.c1cc(-c2ccc(-c3ccc(C4=NC5CCCCC5N4)cc3)o2)ccc1C1=NC2CCCCC2N1` (configuration not stated) had a Control of 80.5%. The “No. of dead animals” value in data set [10] came out at 1. The IC50 in data set [3] is 4 µM; in data set [4], 3 µM.
As for `CCN1CCN=C1c1ccc(-c2ccc(-c3ccc(C4=NCCN4CC)cc3)o2)cc1.Cl.Cl`, the half-maximal inhibitory concentration (IC50) in data set [3] is 3.3 µM; in data set [4], 25 µM.
Turning to `Cl.Cl.c1cc(-c2ccc(-c3ccc(C4=NCCCN4)cc3)o2)ccc1C1=NCCCN1`, the IC50 in [3] came to 0.085 µM; in [4] it was 0.5 µM. Moreover, the Control in data set [11] is listed as 0.4%. Besides, the “No. of dead animals” value in data set [12] was determined as 2.
As to `Cl.Cl.N=C(N)c1ccc(-c2ccc(-c3ccc(C(=N)N)cc3)o2)cc1`, the Control was determined as 8.3% in [13]; 28.4% in data set [16]; 55.9% in data set [17]; 4.8% in data set [18]; 2.1% in data set [19]. The “No. of dead animals” value in [14], in [15], in [20], in data set [21] and in [22] was 0 throughout.
As to `N[C+](N)c1ccc(-c2ccc(-c3ccc([C+](N)N)cc3)o2)cc1`, in data set [3], the IC50 amounted to 0.44 µM.
`Cl.c1cc(-c2ccc(-c3ccc(C4=NCCN4)cc3)o2)ccc1C1=NCCN1` displayed a Control in [23] of 35.4%. For the same compound, in data set [24], the Toxicity is on record as 2 number of dead animals. In addition, the IC50 in data set [3] came to 1.95 µM; in data set [4], 3 µM.
In data set [25], `N=C(N)c1ccc(OCCCCCOc2ccc(C(=N)N)cc2)cc1` [PENTAMIDINE] registered a Control of 3.66%. In data set [26], the “No. of dead animals” value is on record as 2.

Source of the values: ChEMBL document CHEMBL1128267, “Dicationic diarylfurans as anti-Pneumocystis carinii agents” (J Med Chem, 1995).
